Tests used:
HT-29 = assay: Cytotoxicity against human HT29 cells after 72 hrs by MTS assay; assay type: functional, cell-based; details: HT-29, 72 h
Summary of the method: (§1)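 Cells attached 24 h before dosing: HeLa at 2000 cells/well in MEM with 10% FBS, and HT29 at 5000 cells/well in RPMI-1640 with 10% FBS. At least five serial dilutions were added for 72 h at 37 °C in 5% CO2. MTS/PMS was then added for 3 h and absorbance read at 490 nm, relative to untreated solvent controls. Runs were at least triplicate, and IC50 came from nonlinear regression.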

HeLa = assay: Cytotoxicity against human HeLa cells after 72 hrs by MTS assay; assay type: functional, cell-based; summary of the method: as §1
MRC5 = assay: Induction of proliferation in human MRC5 cells; assay type: functional; set-up: unit: fraction of untreated control
Summary of the method: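 Normal MRC-5 lung fibroblasts were grown in EMEM with 10% FBS, seeded at 5000 cells/well and allowed 24 h to attach. Chelators at 50 µM were given for 72 h at 37 °C in 5% CO2. Read-out was MTS/PMS for 3 h, with absorbance at 490 nm expressed as a fraction of untreated solvent controls. Runs were at least triplicate.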

Compound | IC50 (HT-29) [µM] | IC50 (HeLa) [µM] | Activity (MRC5)
O=C(O)CNC(Cc1ccc([N+](=O)[O-])cc1)CN1CCN(CC(=O)O)CCN(CC(=O)O)CC1 (stereo unspecified) | 5 | 7.1 | 2
O=C(O)CNC(Cc1ccc(Nc2ccc([N+](=O)[O-])c3nonc23)cc1)CN1CCN(CC(=O)O)CCN(CC(=O)O)CC1 (stereo unspecified) |  |  | 2
O=C(O)CNCCN1CCN(CC(=O)O)CCN(CC(=O)O)CC1 | 4.7 | 5.7 | 2
O=C(O)CN1CCN(CC(=O)O)CCN(CC(Cc2ccc([N+](=O)[O-])cc2)N(CC(=O)O)CC(=O)O)CC1 (stereo unspecified) | 45.7 | > 100 | 
O=C(O)CN1CCN(CCN(CC(=O)O)Cc2ccc([N+](=O)[O-])cc2)CCN(CC(=O)O)CC1 | 6.8 | 8.4 | 2
O=C(O)CN1CCN(CCN(CC(=O)O)CC(=O)O)CCN(CC(=O)O)CC1 | 7.3 |  | 2
O=C(O)CN1CCN(CCN(CC(=O)O)Cc2ccccc2)CCN(CC(=O)O)CC1 | 2.6 | 4.4 | 2
CC(=O)N(O)CCCCCNC(=O)CCC(=O)N(O)CCCCCNC(=O)CCC(=O)N(O)CCCCCN [DEFEROXAMINE] | 36.1 | > 50 | 
O=C(O)CN(CCN(CC(=O)O)CC(=O)O)CCN(CC(=O)O)CC(=O)O [PENTETIC ACID] | 39.1 | 264 | 

Reference: ChEMBL document CHEMBL1144695, “Synthesis and evaluation of novel polyaminocarboxylate-based antitumor agents” (J Med Chem, 2008)
